Holding throughout (details): stereoisomer not certain
One assay concerns the target OR9G9 (Homo sapiens) (UniProt P0C7N8). Put shortly:
(§1)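 Each entry records the cell line, G-protein, co-transfected protein and tags used. Methods varied with the source, often transient luciferase assays in mammalian cell lines. A receptor–molecule pair is called responsive (active) if the original authors judged its signal statistically different from baseline and non-responsive (inactive) otherwise.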

The next assay has as its target OR9I1 (Homo sapiens) (UniProt Q8NGQ6). The procedure, abridged: as §1
Another assay deals with OR9K2 (Homo sapiens) (UniProt Q8NGE7). Put shortly:
as §1

For the next assay, the target named is OR9Q1 (Homo sapiens) (UniProt Q8NGQ5). The procedure, abridged: as §1
Chain of OR9Q1 (Homo sapiens) (Q8NGQ5 whole entry): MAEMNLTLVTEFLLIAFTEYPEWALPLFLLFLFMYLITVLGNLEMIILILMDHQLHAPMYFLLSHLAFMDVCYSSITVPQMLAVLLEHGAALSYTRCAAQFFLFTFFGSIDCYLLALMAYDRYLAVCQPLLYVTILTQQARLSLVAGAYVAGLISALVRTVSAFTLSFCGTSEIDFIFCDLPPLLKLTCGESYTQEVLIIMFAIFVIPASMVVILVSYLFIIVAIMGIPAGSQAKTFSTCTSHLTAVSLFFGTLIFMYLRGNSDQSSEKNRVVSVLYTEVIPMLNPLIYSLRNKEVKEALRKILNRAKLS
The next assay has as its target OR9Q2 (Homo sapiens) (UniProt Q8NGE9). The procedure, abridged: as §1
The target in a further assay is Or5an6 (Mus musculus) (UniProt Q8VFV4). The procedure, abridged:
as §1

The next assay addresses T1, Or1m1 (Mus musculus) (UniProt Q8VFM9).
T1 sequence (whole entry): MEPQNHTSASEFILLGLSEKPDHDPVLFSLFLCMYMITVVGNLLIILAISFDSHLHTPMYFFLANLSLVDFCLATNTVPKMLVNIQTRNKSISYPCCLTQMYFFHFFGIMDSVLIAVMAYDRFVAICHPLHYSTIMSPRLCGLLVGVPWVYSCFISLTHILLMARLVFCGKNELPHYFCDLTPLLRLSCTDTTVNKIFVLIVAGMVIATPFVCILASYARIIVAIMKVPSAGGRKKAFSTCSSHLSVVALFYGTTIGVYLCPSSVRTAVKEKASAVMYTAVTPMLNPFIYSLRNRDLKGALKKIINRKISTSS
Put shortly:
as §1

The target of the next assay is T2, Or5ar1 (Mus musculus) (UniProt Q8VGS3).
T2 sequence (whole entry): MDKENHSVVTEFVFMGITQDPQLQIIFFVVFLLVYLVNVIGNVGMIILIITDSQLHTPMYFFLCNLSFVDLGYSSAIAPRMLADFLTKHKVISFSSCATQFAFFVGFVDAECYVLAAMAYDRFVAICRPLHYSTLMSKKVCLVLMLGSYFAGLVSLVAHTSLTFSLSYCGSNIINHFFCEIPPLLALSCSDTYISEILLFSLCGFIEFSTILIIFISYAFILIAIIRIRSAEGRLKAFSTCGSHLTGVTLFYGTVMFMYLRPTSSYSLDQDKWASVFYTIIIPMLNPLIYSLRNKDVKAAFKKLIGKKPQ
Put shortly:
as §1

For the next assay, the target named is T3, UniProt A2ATE5.
T3 sequence (whole entry): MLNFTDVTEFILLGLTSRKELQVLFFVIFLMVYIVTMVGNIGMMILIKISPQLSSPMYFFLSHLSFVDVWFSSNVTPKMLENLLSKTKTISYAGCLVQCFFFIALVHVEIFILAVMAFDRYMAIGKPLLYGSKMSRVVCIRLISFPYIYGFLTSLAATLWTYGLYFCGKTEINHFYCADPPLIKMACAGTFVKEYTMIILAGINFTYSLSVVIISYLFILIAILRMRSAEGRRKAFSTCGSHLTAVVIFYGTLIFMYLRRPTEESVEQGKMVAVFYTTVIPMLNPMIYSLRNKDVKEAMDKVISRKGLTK
The procedure, abridged: as §1

The next assay addresses T4, UniProt A2AVB0.
T4 sequence (whole entry): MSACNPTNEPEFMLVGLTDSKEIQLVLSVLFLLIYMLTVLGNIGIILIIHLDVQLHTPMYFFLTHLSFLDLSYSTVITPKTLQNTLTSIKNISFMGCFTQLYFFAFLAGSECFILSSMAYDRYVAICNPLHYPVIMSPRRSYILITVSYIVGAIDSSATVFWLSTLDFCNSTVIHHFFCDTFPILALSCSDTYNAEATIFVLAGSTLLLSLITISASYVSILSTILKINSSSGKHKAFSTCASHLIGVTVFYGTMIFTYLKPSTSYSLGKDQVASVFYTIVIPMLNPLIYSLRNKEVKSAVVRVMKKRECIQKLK
Put shortly:
as §1

Another assay concerns the target Or5p57 (Mus musculus) (UniProt Q8VEZ0). The procedure, abridged:
as §1

The target of another assay is T5, Or2c1 (Mus musculus) (UniProt P23275).
T5 sequence (whole entry): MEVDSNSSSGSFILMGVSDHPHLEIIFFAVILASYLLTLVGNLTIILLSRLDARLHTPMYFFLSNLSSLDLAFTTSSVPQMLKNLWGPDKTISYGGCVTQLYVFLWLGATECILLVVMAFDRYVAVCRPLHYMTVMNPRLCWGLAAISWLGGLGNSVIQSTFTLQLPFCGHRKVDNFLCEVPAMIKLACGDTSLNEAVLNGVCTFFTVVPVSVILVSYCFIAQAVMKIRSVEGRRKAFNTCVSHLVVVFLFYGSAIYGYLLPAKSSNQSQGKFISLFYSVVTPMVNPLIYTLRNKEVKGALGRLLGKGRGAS
Put shortly: as §1

In the next assay the target is T6, Or5p80 (Mus musculus) (UniProt Q8VG42).
T6 sequence (whole entry): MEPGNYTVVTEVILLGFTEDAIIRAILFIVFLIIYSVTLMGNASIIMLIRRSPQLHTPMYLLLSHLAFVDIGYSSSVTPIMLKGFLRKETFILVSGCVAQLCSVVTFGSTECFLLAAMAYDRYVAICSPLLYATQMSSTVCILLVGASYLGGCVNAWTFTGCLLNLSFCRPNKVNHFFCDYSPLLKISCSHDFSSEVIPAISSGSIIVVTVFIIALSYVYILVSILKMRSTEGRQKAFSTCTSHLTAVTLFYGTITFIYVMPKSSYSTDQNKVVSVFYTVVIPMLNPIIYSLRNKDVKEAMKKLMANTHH
The procedure, abridged:
as §1

The target in another assay is T7, Or7a40 (Mus musculus) (UniProt Q9JHB2).
T7 sequence (whole entry): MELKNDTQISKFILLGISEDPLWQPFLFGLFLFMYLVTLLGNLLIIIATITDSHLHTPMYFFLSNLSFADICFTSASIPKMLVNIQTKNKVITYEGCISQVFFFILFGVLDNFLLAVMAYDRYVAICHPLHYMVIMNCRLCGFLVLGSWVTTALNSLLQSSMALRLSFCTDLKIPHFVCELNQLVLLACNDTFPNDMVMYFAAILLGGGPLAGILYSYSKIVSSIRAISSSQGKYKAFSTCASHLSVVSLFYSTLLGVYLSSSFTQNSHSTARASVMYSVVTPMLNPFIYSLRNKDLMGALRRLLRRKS
The procedure, abridged:
as §1

In the next assay the target is T8, UniProt A2AVB5.
T8 sequence (whole entry): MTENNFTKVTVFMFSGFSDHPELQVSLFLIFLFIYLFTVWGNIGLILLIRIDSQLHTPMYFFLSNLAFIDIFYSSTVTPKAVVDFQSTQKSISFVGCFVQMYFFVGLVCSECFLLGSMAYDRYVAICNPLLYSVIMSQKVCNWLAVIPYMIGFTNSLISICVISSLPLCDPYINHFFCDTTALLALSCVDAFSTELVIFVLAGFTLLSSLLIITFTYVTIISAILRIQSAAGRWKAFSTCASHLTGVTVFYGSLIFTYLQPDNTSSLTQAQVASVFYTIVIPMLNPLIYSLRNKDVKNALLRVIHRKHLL
The procedure, abridged: as §1

The test system of the next assay is OR9G9. Put shortly: as §1
Chain of OR9G9 (as listed by the source): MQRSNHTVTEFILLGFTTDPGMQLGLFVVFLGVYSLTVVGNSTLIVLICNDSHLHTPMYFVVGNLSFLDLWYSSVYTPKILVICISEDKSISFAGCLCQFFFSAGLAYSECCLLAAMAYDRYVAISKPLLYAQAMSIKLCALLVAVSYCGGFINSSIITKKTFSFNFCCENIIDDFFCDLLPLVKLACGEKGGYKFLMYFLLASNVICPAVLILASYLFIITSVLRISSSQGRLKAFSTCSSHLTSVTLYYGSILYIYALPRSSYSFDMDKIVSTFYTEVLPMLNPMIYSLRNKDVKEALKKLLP
A further assay has as its system OR9K2 R207H. The procedure, abridged:
as §1

In the next assay the test system is OR9Q1 A83T. Put shortly: as §1
Chain of OR9Q1 A83T (as listed by the source, stated change not applied): as the sequence (Q8NGQ5 whole entry) above, with A83T counted along it
The test system of a further assay is OR9Q2 C179R. The procedure, abridged:
as §1

Assay [1] deals with Olr226 (Rattus norvegicus) (UniProt P23270). Put shortly:
as §1

Molecules are shown by their SMILES.

Chain of OR9K2 (Homo sapiens) (Q8NGE7 whole entry): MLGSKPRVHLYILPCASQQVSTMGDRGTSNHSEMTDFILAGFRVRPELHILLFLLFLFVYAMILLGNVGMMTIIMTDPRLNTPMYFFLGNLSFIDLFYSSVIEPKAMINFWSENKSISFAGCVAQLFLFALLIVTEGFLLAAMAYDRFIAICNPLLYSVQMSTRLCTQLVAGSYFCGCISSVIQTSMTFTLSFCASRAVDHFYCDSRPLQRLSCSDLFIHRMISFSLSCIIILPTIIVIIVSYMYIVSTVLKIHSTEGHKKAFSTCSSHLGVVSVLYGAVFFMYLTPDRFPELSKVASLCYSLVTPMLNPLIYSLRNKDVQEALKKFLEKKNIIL
Chain of OR9Q2 (Homo sapiens) (Q8NGE9 whole entry): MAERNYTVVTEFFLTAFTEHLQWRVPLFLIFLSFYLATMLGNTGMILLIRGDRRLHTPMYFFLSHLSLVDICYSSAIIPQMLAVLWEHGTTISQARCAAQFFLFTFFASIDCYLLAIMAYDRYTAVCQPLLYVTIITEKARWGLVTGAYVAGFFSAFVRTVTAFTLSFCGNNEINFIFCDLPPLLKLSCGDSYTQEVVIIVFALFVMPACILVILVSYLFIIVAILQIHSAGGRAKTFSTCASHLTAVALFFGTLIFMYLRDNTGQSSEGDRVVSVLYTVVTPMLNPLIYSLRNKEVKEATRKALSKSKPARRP
Chain of OR9I1 (Homo sapiens) (Q8NGQ6 whole entry): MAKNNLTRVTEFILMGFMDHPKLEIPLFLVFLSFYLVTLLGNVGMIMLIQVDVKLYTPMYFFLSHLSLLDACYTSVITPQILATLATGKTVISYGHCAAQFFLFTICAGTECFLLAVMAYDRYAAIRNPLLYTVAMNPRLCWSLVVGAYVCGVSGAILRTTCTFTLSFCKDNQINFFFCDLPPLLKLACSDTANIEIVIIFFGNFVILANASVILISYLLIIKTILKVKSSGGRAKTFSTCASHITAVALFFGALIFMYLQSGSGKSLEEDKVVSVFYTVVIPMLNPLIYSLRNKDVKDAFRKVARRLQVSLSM
Chain of Or5an6 (Mus musculus) (Q8VFV4 whole entry): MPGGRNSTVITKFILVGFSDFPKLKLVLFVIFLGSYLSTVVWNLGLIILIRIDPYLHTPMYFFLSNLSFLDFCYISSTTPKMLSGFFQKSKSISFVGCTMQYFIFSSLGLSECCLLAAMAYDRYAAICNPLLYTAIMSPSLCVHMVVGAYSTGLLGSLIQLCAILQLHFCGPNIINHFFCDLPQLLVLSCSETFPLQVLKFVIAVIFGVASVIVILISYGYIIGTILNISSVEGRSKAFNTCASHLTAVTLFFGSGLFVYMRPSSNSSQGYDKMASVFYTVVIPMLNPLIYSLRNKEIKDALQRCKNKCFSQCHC
Chain of OR9G9 (Homo sapiens) (P0C7N8 whole entry): as the sequence (as listed by the source) above, with G193C counted along it
Chain of OR9K2 R207H (as listed by the source, stated change not applied): as the sequence (Q8NGE7 whole entry) above, with R207H counted along it
Chain of Or5p57 (Mus musculus) (Q8VEZ0 whole entry): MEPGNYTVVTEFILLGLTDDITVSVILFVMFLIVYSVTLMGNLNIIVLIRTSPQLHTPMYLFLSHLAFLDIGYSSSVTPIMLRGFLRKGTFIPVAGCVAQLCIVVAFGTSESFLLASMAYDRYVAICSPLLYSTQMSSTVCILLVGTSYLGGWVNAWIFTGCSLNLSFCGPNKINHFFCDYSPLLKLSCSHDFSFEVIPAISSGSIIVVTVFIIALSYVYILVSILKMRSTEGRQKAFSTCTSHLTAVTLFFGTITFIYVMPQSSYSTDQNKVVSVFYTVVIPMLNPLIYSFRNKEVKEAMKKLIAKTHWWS
Chain of OR9Q2 C179R (as listed by the source, stated change not applied): as the sequence (Q8NGE9 whole entry) above, with C179R counted along it
Chain of Olr226 (Rattus norvegicus) (P23270 whole entry): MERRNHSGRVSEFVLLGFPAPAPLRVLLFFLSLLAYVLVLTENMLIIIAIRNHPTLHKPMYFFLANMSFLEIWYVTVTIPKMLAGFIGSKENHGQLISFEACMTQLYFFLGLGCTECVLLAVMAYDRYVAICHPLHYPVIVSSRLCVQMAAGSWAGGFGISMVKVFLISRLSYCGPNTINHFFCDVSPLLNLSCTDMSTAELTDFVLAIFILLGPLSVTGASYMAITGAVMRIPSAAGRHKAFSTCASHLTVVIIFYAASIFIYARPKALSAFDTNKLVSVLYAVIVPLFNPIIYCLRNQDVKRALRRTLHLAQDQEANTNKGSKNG

Take `Cc1c([N+](=O)[O-])c(C)c([N+](=O)[O-])c(C(C)(C)C)c1[N+](=O)[O-]`: the “odorant receptor agonist call” value in the assay with OR9G9 (Homo sapiens), with OR9I1 (Homo sapiens), with OR9K2 (Homo sapiens), in the assay with OR9Q1 (Homo sapiens) and with OR9Q2 (Homo sapiens) was “inactive” in each case. In the assay with Or5an6 (Mus musculus), the “odorant receptor agonist call” value was “active”.

For `Oc1ccccc1Br`, the “odorant receptor agonist call” value with Or1m1 (Mus musculus), with Or5ar1 (Mus musculus), in the assay with UniProt A2ATE5 and in the assay with UniProt A2AVB0 was “inactive” throughout.

Regarding `Cc1ccc(OC(=O)Cc2ccccc2)cc1`, the “odorant receptor agonist call” value in the assay with Or1m1 (Mus musculus), with Or5ar1 (Mus musculus), with UniProt A2ATE5 and with UniProt A2AVB0 was “inactive” throughout.

As to `O=C(O)CCCCCCCBr`, the “odorant receptor agonist call” value with Or5p57 (Mus musculus) was “inactive”.

On to `CSSC`, for which the “odorant receptor agonist call” value with Or1m1 (Mus musculus), with Or5ar1 (Mus musculus), with UniProt A2ATE5 and in the assay with UniProt A2AVB0 was “inactive” in each case.

For `C=C(C)C1CC=C(C=O)CC1` (configuration not stated), the “odorant receptor agonist call” value with Or1m1 (Mus musculus), with Or5ar1 (Mus musculus), with UniProt A2ATE5 and with UniProt A2AVB0 was “inactive” in each case.

Take `C=CCc1ccccc1`: the “odorant receptor agonist call” value with Or2c1 (Mus musculus) is “active”. For the same molecule, the “odorant receptor agonist call” value with Or5ar1 (Mus musculus), with Or5p80 (Mus musculus), with Or7a40 (Mus musculus) and with UniProt A2AVB5 was “inactive” each time.

On to `C=CCOC(=O)Cc1ccccc1`, for which the “odorant receptor agonist call” value with OR9G9, in the assay with OR9I1 (Homo sapiens), with OR9K2 (Homo sapiens), in the assay on OR9K2 R207H, with OR9Q1 (Homo sapiens) and in the assay with OR9Q1 A83T was “inactive” throughout. Besides, the “odorant receptor agonist call” value with OR9Q2 (Homo sapiens), with OR9Q2 C179R, with Or1m1 (Mus musculus), with Or5ar1 (Mus musculus), with Or5p80 (Mus musculus) and in the assay with Or7a40 (Mus musculus) was “inactive” each time. Moreover, the “odorant receptor agonist call” value with UniProt A2ATE5, in the assay with UniProt A2AVB0 and in the assay with UniProt A2AVB5 was “inactive” in each case. The “odorant receptor agonist call” value in the assay with Or2c1 (Mus musculus) is “active”.

On to `O=Cc1ccccc1`, for which the “odorant receptor agonist call” value with Or1m1 (Mus musculus), with Or5ar1 (Mus musculus), with UniProt A2ATE5 and with UniProt A2AVB0 was “inactive” each time.

For `O=c1cc(O)c2ccccc2o1`, the “odorant receptor agonist call” value with Or1m1 (Mus musculus), with Or2c1 (Mus musculus), in the assay with Or5ar1 (Mus musculus), in the assay with Or5p80 (Mus musculus), in the assay with Or7a40 (Mus musculus) and with UniProt A2ATE5 was “inactive” in each case. For the same molecule, the “odorant receptor agonist call” value in the assay with UniProt A2AVB0 and in the assay with UniProt A2AVB5 was “inactive” in each case.

In the case of `OCc1ccc2c(c1)OCO2`, the “odorant receptor agonist call” value with Or1m1 (Mus musculus), with Or5ar1 (Mus musculus), with UniProt A2ATE5 and in the assay with UniProt A2AVB0 was “inactive” in each case.

On to `O=CC=Cc1ccccc1`, for which the “odorant receptor agonist call” value with OR9G9 is “active”. Further, the “odorant receptor agonist call” value with Or1m1 (Mus musculus), in the assay with Or5ar1 (Mus musculus), with UniProt A2ATE5 and with UniProt A2AVB0 was “inactive” each time.

In the case of `COc1ccc(C=O)cc1`, the “odorant receptor agonist call” value with Or1m1 (Mus musculus), with Or5ar1 (Mus musculus), in the assay with UniProt A2ATE5 and with UniProt A2AVB0 was “inactive” throughout.

Turning to `CCC1CCC(=O)O1` (configuration not stated), the “odorant receptor agonist call” value with Or2c1 (Mus musculus), in the assay with Or5ar1 (Mus musculus), in the assay with Or5p80 (Mus musculus), in the assay with Or7a40 (Mus musculus) and with UniProt A2AVB5 was “inactive” throughout.

Turning to `CC(=O)c1cc(C(C)(C)C)cc2c1CCC2(C)C`, the “odorant receptor agonist call” value in the assay with Or5an6 (Mus musculus) is “active”.

On to `CCCCCCC(Br)C(=O)O` (configuration not stated), for which the “odorant receptor agonist call” value with Or1m1 (Mus musculus), in the assay with Or5ar1 (Mus musculus), with UniProt A2ATE5 and with UniProt A2AVB0 was “inactive” in each case.

Consider `CC(C=O)Cc1ccc2c(c1)OCO2` (configuration not stated), for which the “odorant receptor agonist call” value (in assay [1]; in the assay with Or1m1 (Mus musculus); with Or5ar1 (Mus musculus); with UniProt A2ATE5; with UniProt A2AVB0) was “inactive” in each case.

For `CCCCC(Br)C(=O)O` (configuration not stated), the “odorant receptor agonist call” value with Or1m1 (Mus musculus), with Or5ar1 (Mus musculus), in the assay with UniProt A2ATE5 and with UniProt A2AVB0 was “inactive” each time.

Consider `O=Cc1ccc2c(c1)OCO2`, for which the “odorant receptor agonist call” value with Or1m1 (Mus musculus), in the assay with Or5ar1 (Mus musculus), in the assay with UniProt A2ATE5 and with UniProt A2AVB0 was “inactive” each time.
